Non-standard residues stand in square brackets, D forms with d. Residues, ends and D or L forms follow the SMILES beside them. d2Nal = N[C@H](Cc1ccc2ccccc2c1)C(=O)O

The assay has as its system Candida albicans. In words: Inhibition of Candida albicans at 100 uM concentration. It counts as functional. An outline of the steps:
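Five C. albicans clinical isolates plus ATCC 24433, grown 48 h at 32 °C in Sabouraud dextrose broth to stationary phase, washed in distilled water. 1×10^6 yeast in water exposed to peptide at 10^-4 M final, 2 h at 37 °C; water controls. Diluted to ~100 organisms/mL, 1 mL plated on blood agar, 48 h at 37 °C, colonies counted. Triplicates.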
One may read the inhibition as how much of the control response was suppressed. A low value points to a response near the control. Compound `CC(C)[C@H](NC(=O)[C@H](CO)NC(=O)[C@H](CCCCN)NC(=O)CNC(=O)[C@H](Cc1c[nH]c2ccccc12)NC(=O)[C@H](CCCN=C(N)N)NC(=O)[C@@H](Cc1ccc2ccccc2c1)NC(=O)[C@@H](N)Cc1c[nH]cn1)C(N)=O` returned an inhibition at 100 µM of 73.9%.
To `CC(C)[C@H](NC(=O)[C@H](Cc1ccccc1)NC(=O)[C@H](CCCCN)NC(=O)CNC(=O)[C@H](Cc1c[nH]c2ccccc12)NC(=O)[C@H](CCCNC(=N)N)NC(=O)[C@H](Cc1ccccc1)NC(=O)[C@@H](N)Cc1cnc[nH]1)C(N)=O` belongs 97.5%.
The result for `CC(C)[C@H](NC(=O)[C@H](Cc1ccccc1)NC(=O)[C@H](CCCCN)NC(=O)CNC(=O)[C@H](Cc1c[nH]c2ccccc12)NC(=O)[C@H](CCCN=C(N)N)NC(=O)[C@@H](Cc1ccc2ccccc2c1)NC(=O)[C@@H](N)Cc1c[nH]cn1)C(N)=O` reads 67.7%; that for `CC(C)[C@H](NC(=O)[C@@H](C)NC(=O)[C@H](CCCCN)NC(=O)CNC(=O)[C@H](Cc1c[nH]c2ccccc12)NC(=O)[C@H](CCCN=C(N)N)NC(=O)[C@@H](Cc1ccc2ccccc2c1)NC(=O)[C@@H](N)Cc1c[nH]cn1)C(N)=O`, 28%.
`CC(C)[C@@H](NC(=O)[C@H]1CCCN1C(=O)[C@H](CCCCN)NC(=O)CNC(=O)[C@H](Cc1c[nH]c2ccccc12)NC(=O)[C@H](CCCN=C(N)N)NC(=O)[C@H](Cc1ccccc1)NC(=O)[C@@H](N)Cc1c[nH]cn1)C(N)=O`: 100 µM produced 82.5% inhibition.
For the compound `CC(C)[C@H](NC(=O)[C@@H](Cc1ccccc1)NC(=O)[C@H](CCCCN)NC(=O)CNC(=O)[C@H](Cc1c[nH]c2ccccc12)NC(=O)[C@H](CCCN=C(N)N)NC(=O)[C@@H](Cc1ccc2ccccc2c1)NC(=O)[C@@H](N)Cc1c[nH]cn1)C(N)=O`, the inhibition at 100 µM came out at 99.7%.
Take `CC(C)[C@H](NC(=O)[C@H](C)NC(=O)[C@H](CCCCN)NC(=O)CNC(=O)[C@H](Cc1c[nH]c2ccccc12)NC(=O)[C@H](CCCN=C(N)N)NC(=O)[C@@H](Cc1ccc2ccccc2c1)NC(=O)[C@@H](N)Cc1c[nH]cn1)C(N)=O`: the inhibition at 100 µM was found to be 69.2%.
In turn, `CC(C)[C@H](NC(=O)[C@H](CC(=O)O)NC(=O)[C@H](CCCCN)NC(=O)CNC(=O)[C@H](Cc1c[nH]c2ccccc12)NC(=O)[C@H](CCCN=C(N)N)NC(=O)[C@H](Cc1ccccc1)NC(=O)[C@@H](N)Cc1c[nH]cn1)C(N)=O` yielded an inhibition at 100 µM of 15.7%.
In turn, `CC(C)[C@H](NC(=O)[C@H](CCCCN)NC(=O)[C@H](CCCCN)NC(=O)CNC(=O)[C@H](Cc1c[nH]c2ccccc12)NC(=O)[C@H](CCCN=C(N)N)NC(=O)[C@@H](Cc1ccc2ccccc2c1)NC(=O)[C@@H](N)Cc1c[nH]cn1)C(N)=O` returned an inhibition at 100 µM of 83.8%.
For the compound `CC(C)[C@H](NC(=O)[C@H]1CCCN1C(=O)[C@H](CCCCN)NC(=O)CNC(=O)[C@H](Cc1c[nH]c2ccccc12)NC(=O)[C@H](CCCN=C(N)N)NC(=O)[C@@H](Cc1ccccc1)NC(=O)[C@@H](N)Cc1c[nH]cn1)C(N)=O`, 100 µM produced 80.5% inhibition.
To `CC(C)[C@H](NC(=O)[C@@H](CC(=O)O)NC(=O)[C@H](CCCCN)NC(=O)CNC(=O)[C@H](Cc1c[nH]c2ccccc12)NC(=O)[C@H](CCCN=C(N)N)NC(=O)[C@@H](Cc1ccccc1)NC(=O)[C@@H](N)Cc1c[nH]cn1)C(N)=O` belongs 3.7%; to `CC(C)[C@H](NC(=O)[C@H](C)NC(=O)[C@H](CCCCN)NC(=O)CNC(=O)[C@H](Cc1c[nH]c2ccccc12)NC(=O)[C@H](CCCN=C(N)N)NC(=O)[C@H](Cc1ccccc1)NC(=O)[C@@H](N)Cc1c[nH]cn1)C(N)=O`, 46.1%.
To `CC(C)[C@H](NC(=O)[C@H](CCC(=O)O)NC(=O)[C@H](CCCCN)NC(=O)CNC(=O)[C@H](Cc1c[nH]c2ccccc12)NC(=O)[C@H](CCCN=C(N)N)NC(=O)[C@@H](Cc1ccc2ccccc2c1)NC(=O)[C@@H](N)Cc1c[nH]cn1)C(N)=O` belongs 32.3%; to `CC(C)[C@H](NC(=O)[C@H](CC(=O)O)NC(=O)[C@H](CCCCN)NC(=O)CNC(=O)[C@H](Cc1c[nH]c2ccccc12)NC(=O)[C@H](CCCN=C(N)N)NC(=O)[C@@H](Cc1ccc2ccccc2c1)NC(=O)[C@@H](N)Cc1c[nH]cn1)C(N)=O`, 16.8%; to `CC(C)[C@H](NC(=O)[C@@H](Cc1ccccc1)NC(=O)[C@H](CCCCN)NC(=O)CNC(=O)[C@H](Cc1c[nH]c2ccccc12)NC(=O)[C@H](CCCN=C(N)N)NC(=O)[C@@H](Cc1ccccc1)NC(=O)[C@@H](N)Cc1c[nH]cn1)C(N)=O`, 89.6%.
`CC(C)[C@H](NC(=O)[C@@H](C)NC(=O)[C@H](CCCCN)NC(=O)CNC(=O)[C@H](Cc1c[nH]c2ccccc12)NC(=O)[C@H](CCCN=C(N)N)NC(=O)[C@H](Cc1ccccc1)NC(=O)[C@@H](N)Cc1c[nH]cn1)C(N)=O` came in with an inhibition at 100 µM of 12.8%.
Regarding `CC(C)[C@H](NC(=O)[C@@H](Cc1ccccc1)NC(=O)[C@H](CCCCN)NC(=O)CNC(=O)[C@H](Cc1c[nH]c2ccccc12)NC(=O)[C@H](CCCN=C(N)N)NC(=O)[C@H](Cc1ccccc1)NC(=O)[C@@H](N)Cc1c[nH]cn1)C(N)=O`, the inhibition at 100 µM turned out to be 90.8%.
Turning to `CC(C)[C@H](NC(=O)CNC(=O)[C@H](CCCCN)NC(=O)CNC(=O)[C@H](Cc1c[nH]c2ccccc12)NC(=O)[C@H](CCCN=C(N)N)NC(=O)[C@@H](Cc1ccc2ccccc2c1)NC(=O)[C@@H](N)Cc1c[nH]cn1)C(N)=O`, the inhibition at 100 µM amounted to 36.2%.
The compound `CC(C)[C@H](NC(=O)[C@@H](CC(=O)O)NC(=O)[C@H](CCCCN)NC(=O)CNC(=O)[C@H](Cc1c[nH]c2ccccc12)NC(=O)[C@H](CCCN=C(N)N)NC(=O)[C@H](Cc1ccccc1)NC(=O)[C@@H](N)Cc1c[nH]cn1)C(N)=O` registered an inhibition at 100 µM of 5.9%.
To `CC(C)[C@H](NC(=O)[C@H](Cc1ccccc1)NC(=O)[C@H](CCCCN)NC(=O)CNC(=O)[C@H](Cc1c[nH]c2ccccc12)NC(=O)[C@H](CCCN=C(N)N)NC(=O)[C@@H](Cc1ccccc1)NC(=O)[C@@H](N)Cc1c[nH]cn1)C(N)=O` belongs 77.7%; to `CC(C)[C@H](NC(=O)[C@@H]1CCCN1C(=O)[C@H](CCCCN)NC(=O)CNC(=O)[C@H](Cc1c[nH]c2ccccc12)NC(=O)[C@H](CCCN=C(N)N)NC(=O)[C@@H](Cc1ccc2ccccc2c1)NC(=O)[C@@H](N)Cc1c[nH]cn1)C(N)=O` (H-H[d2Nal]RWGKPV-NH2), 95.3%; to H-HFRWGAPV-NH2, 26.2%.
Compound H-HFRWGKEV-NH2 came in with an inhibition at 100 µM of 11.2%.
To H-HFRWGKGV-NH2 belongs 41.8%; to H-HFRWGKKV-NH2, 41%; to H-HFRWGKPA-NH2, 68.4%.
On to H-HFRWGKPL-NH2, for which the inhibition at 100 µM was found to be 87.4%.
H-HFRWGKSV-NH2 returned an inhibition at 100 µM of 32.3%.
